Measurements from ChEMBL document CHEMBL1122665, “Synthesis of thyrotropin-releasing hormone analogues. 1. Complete dissociation of central nervous system effects from thyrotropin-releasing activity” (1984).
Non-standard residues stand in square brackets, D forms with d. Residues, ends and D or L forms follow the SMILES beside them. *: point of attachment. Cha = N[C@@H](CC1CCCCC1)C(=O)O; pGlu = O=C1CC[C@@H](C(=O)O)N1; Nle = CCCC[C@H](N)C(=O)O; Nva = CCC[C@H](N)C(=O)O; Abu = CC[C@H](N)C(=O)O; tBu = CC(C)(C)*

Assays:
[1] = Evaluated for hormonal (TSH) releasing activity in adult male albino rats after single intraperitoneal injection using radioimmunoassay; format: functional
Outline: (§1)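 Two-point assay in adult male albino rats: single ip injection at 1 and 10 μg. Blood drawn 15 min post-injection. Serum TSH measured by radioimmunoassay (NIAMDD rat TSH-RIA system). Relative potency expressed in percent, with synthetic TRH reference set at 100%.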

[2] = test system: Rattus norvegicus; experiment: Anticataleptic effect at effective dose after intravenous administration in adult male Wistar rats; format: functional
Outline: (§2)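 Haloperidol catalepsy induced in adult male Wistar rats by 4 mg/kg ip. Analogues given iv at 5 to 80 mg/kg, 2 h after haloperidol. Read-out is inhibition of catalepsy, taken as a measure of dopaminergic stimulation. Synthetic TRH served as reference standard.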

[3] = test system: Rattus norvegicus; experiment: Inhibition of haloperidol catalepsy by less than 50% in a dose of 80 mg/kg, iv in adult male Wistar rats; format: functional
[4] = test system: Rattus norvegicus; experiment: Evaluated for hormonal (TSH) releasing activity in adult male albino rats after single intraperitoneal injection using radioimmunoassay; np- significant activity but not parallel TSH response to the lower and upper doses used; format: functional, organism-based; outline: as §1
[5] = test system: Rattus norvegicus; experiment: Anticataleptic effect at effective dose after intravenous administration in adult male Wistar rats.; format: functional; outline: as §2
[6] = test system: Rattus norvegicus; experiment: Evaluated for hormonal (TSH) releasing activity in adult male albino rats after single intraperitoneal injection using radioimmunoassay; np -significant but not parallel TSH response to the lower and upper doses used; format: functional, organism-based; outline: as §1
[7] = test system: Rattus norvegicus; experiment: Evaluated for hormonal (TSH) releasing activity in adult male albino rats after single intraperitoneal injection using radioimmunoassay; np-significant activity but not parallel TSH response to the lower and upper doses used; format: functional, organism-based; outline: as §1
[8] = Rattus norvegicus, iv, read-out: ED50

| SMILES | Activity [1] | ED50 [2, 8] | inhibition in vivo at 80 mg/kg [3] | further results |
| --- | --- | --- | --- | --- |
| CCNC(=O)[C@H]1CCCN1C(=O)[C@@H](CC(C)C)NC(=O)[C@H]1CCC(=O)N1 | 0% | 56.6 mg/kg |  |  |
| NC(=O)[C@@H]1CCCN1C(=O)[C@@H]1CCCN1C(=O)[C@@H]1CCC(=O)N1 |  | 80 mg/kg |  |  |
| CC(C)C[C@@H](NC(=O)[C@H]1CCC(=O)N1)C(=O)N1CCC[C@@H]1C(=O)O | 0.1% |  | 0% |  |
| CCC[C@H](NC(=O)[C@@H]1CCC(=O)N1)C(=O)N1CCC[C@H]1C(N)=O ([pGlu]-[Nva]-Pro-NH2) | 0% | 11.4 mg/kg |  |  |
| C[C@H](NC(=O)[C@@H]1CCC(=O)N1)C(=O)N1CCC[C@H]1C(N)=O ([pGlu]-Ala-Pro-NH2) | 0% |  | 0% |  |
| CC(C)C[C@H](NC(=O)[C@@H]1CCC(=O)N1)C(=O)N1CCC[C@@H]1C(N)=O | 0% | > 80 mg/kg |  |  |
| NC(=O)[C@@H]1CCCN1C(=O)[C@@H]1CCCN1C(=O)[C@H]1CCC(=O)N1 |  |  |  | Activity [4]: Significant but not parallel |
| CCCCCCCCCCNC(=O)[C@H]1CCCN1C(=O)[C@@H](CC(C)C)NC(=O)[C@H]1CCC(=O)N1 | 0% |  | 10% |  |
| CC(C)C[C@@H](NC(=O)[C@@H]1CCC(=O)N1)C(=O)N1CCC[C@H]1C(N)=O | 0% | > 80 mg/kg |  |  |
| CC(C)(C)OC[C@H](NC(=O)[C@@H]1CCC(=O)N1)C(=O)N1CCC[C@H]1C(N)=O ([pGlu]-Ser(tBu)-Pro-NH2) | 0.2% |  | 0% |  |
| NC(=O)[C@@H]1CCCN1C(=O)[C@H](Cc1ccccc1)NC(=O)[C@@H]1CCC(=O)N1 ([pGlu]-Phe-Pro-NH2) |  |  | 40% |  |
| CC(C)C[C@H](NC(=O)[C@@H]1CCC(=O)N1)C(=O)N1CCC[C@H]1C(N)=O [listing 1 of 2 here] | 2.7% |  |  | ED50 [2]: 40 mg/kg |
| CCCC[C@H](NC(=O)[C@@H]1CCC(=O)N1)C(=O)N1CCC[C@H]1C(N)=O ([pGlu]-[Nle]-Pro-NH2) | 3.8% | 16.8 mg/kg |  |  |
| CC(C)[C@H](NC(=O)[C@@H]1CCC(=O)N1)C(=O)N1CCC[C@H]1C(N)=O ([pGlu]-Val-Pro-NH2) | 3.1% | > 80 mg/kg |  |  |
| NC(=O)[C@@H]1CCCN1C(=O)[C@H](CC1CCCCC1)NC(=O)[C@@H]1CCC(=O)N1 ([pGlu]-[Cha]-Pro-NH2) | 45.6% |  | 20% |  |
| CC(C)C[C@H](NC(=O)[C@@H]1CCC(=O)N1)C(=O)N1CCC[C@H]1C(N)=O [listing 2 of 2 here] | 0% | 70 mg/kg |  |  |
| COC(=O)[C@H]1CCCN1C(=O)[C@@H](CC(C)C)NC(=O)[C@H]1CCC(=O)N1 | 0% |  | 0% |  |
| C[C@@H](O)[C@H](NC(=O)[C@@H]1CCC(=O)N1)C(=O)N1CCC[C@H]1C(N)=O ([pGlu]-Thr-Pro-NH2) | 25.7% | 80 mg/kg |  |  |
| CC[C@H](C)[C@H](NC(=O)[C@@H]1CCC(=O)N1)C(=O)N1CCC[C@H]1C(N)=O ([pGlu]-Ile-Pro-NH2) | 0.2% |  | 10% |  |
| NC(=O)[C@@H]1CCCN1C(=O)[C@H](Cc1c[nH]cn1)NC(=O)[C@@H]1CCC(=O)N1 [PROTIRELIN] | 100% |  | 40% | ED50 [5]: 113 mg/kg |
| CCCCCCCC[C@H](NC(=O)[C@@H]1CCC(=O)N1)C(=O)N1CCC[C@H]1C(N)=O |  |  | 0% | Activity [6]: Significant but not parallel |
| CC(C)C[C@@H](NC(=O)[C@H]1CCC(=O)N1)C(=O)N1CCCC1 |  |  | 20% | Activity [7]: Significant but not parallel |
| CC(C)C[C@@H](NC(=O)[C@H]1CCC(=O)N1)C(=O)N1CCC[C@@H]1C(=O)NCCN(C)C | 0% |  | 10% |  |
| CC[C@H](NC(=O)[C@@H]1CCC(=O)N1)C(=O)N1CCC[C@H]1C(N)=O ([pGlu]-[Abu]-Pro-NH2) | 0% | ≥ 80 mg/kg |  |  |
| NC(=O)[C@@H]1CCCN1C(=O)CNC(=O)[C@@H]1CCC(=O)N1 ([pGlu]-Gly-Pro-NH2) | 0% |  | 10% |  |
| CSCC[C@H](NC(=O)[C@@H]1CCC(=O)N1)C(=O)N1CCC[C@H]1C(N)=O ([pGlu]-Met-Pro-NH2) | 1% |  | 40% |  |
